Experimental findings from PubChem BioAssay AID493134 (Broad Institute, 2011) are described below.

Structures are written as SMILES. Several values for one entry are separate records, joined by “and”; a condition that tells them apart may be missing. Equal values may be shown once. Activity calls are given as the source filed them.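 The calls were made as follows: active = growth inhibition with fitted half-maximal dose at or below ten times the top tested dose; inconclusive = flat curve with inhibition of 30 to 70%, or poor fit; inactive = the rest.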

The AC50 is the concentration at which the activity in the assay is half-maximal.

Test system in one assay: not listed separately
In words: growth inhibition of C. albicans without azole, dose response, counter-screen for antifungal drug resistance project, CaCi-2 strain, Alamar Blue, dry powder, set 7 (AID 493134). The settings on record: C. albicans CaCi-2 growth, Alamar Blue fluorescence, 48 h; at 19.5 µM (top of the series). An outline of the steps:
(§1)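 System: Fluconazole-resistant clinical Candida albicans isolate CaCi-2 | Doses: Pinned test compound | Incubation: Compound exposure 48 h at 37 °C unshaken, dye 2 h room temperature | Technique: Alamar Blue fluorescence, 1:200 final, Ex 544 nm, Em 590 nm | Read-out basis: Relative yeast growth from fluorescence, loss marking intrinsic toxicity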
A general note: A counterscreen serves to expose hits that act by an unwanted route or on another target.
`COC(=O)Cn1nc(-c2cncnc2)c2ccccc21`: the activity change, negative = inhibition is 7.98% (inactive).

The same assay, now with this note: C. albicans CaCi-2 growth, Alamar Blue fluorescence, 48 h; at 26 µM (top of the series).
Take `O=C(Cn1c2ccccc2c2nc3n(c(=O)c21)CCS3)N1CCCC1`: the activity change, negative = inhibition is -14.3% (inactive) and -26.7% (inactive).
As for `COC(=O)Cn1nc(-c2cccc(F)c2)c2ccccc21`, the activity change, negative = inhibition is 16% (inactive).
On the same count and under the same terms, with `CC(C)OC(=O)Cn1nc(-c2ccccc2)c2ccccc21` the figure was -0.006% (inactive); with `O=C(Cn1nc(-c2ccccc2)c2ccccc21)Oc1ccccc1`, 6.4% (inactive); with `N#CCn1nc(-c2ccccc2)c2ccccc21`, 11% (inactive).
Regarding `COC(=O)Cn1nc(-c2ccccc2)c2cc(C)ccc21`, the activity change, negative = inhibition is 2.54% (inactive).
`COC(=O)Cn1nc(-c2cccc(OC)c2)c2ccccc21`: the activity change, negative = inhibition is -0.691% (inactive).
On to `COC(=O)Cn1nc(-c2ccccc2)c2ccc(C#N)cc21`, for which the activity change, negative = inhibition was 21.8% (inactive).
Regarding `c1ccc(-c2nn(Cc3nn[nH]n3)c3ccccc23)cc1`, the activity change, negative = inhibition is 9.64% (inactive).
As for `COC(=O)Cn1nc(-c2cccc(C)c2)c2ccccc21`, the activity change, negative = inhibition was 7.2% (inactive).
In the case of `COC(=O)Cn1nc(-c2ccccc2C)c2ccccc21`, the activity change, negative = inhibition is -21.2% (inactive).
On the same count and under the same terms, for `CC(C)(C)OC(=O)Cn1nc(-c2ccccc2)c2ccccc21` the value was -0.465% (inactive).
Consider `COCCn1nc(-c2ccccc2)c2ccccc21`, for which the activity change, negative = inhibition was -0.717% (inactive).
As for `COC(=O)Cn1nc(-c2ccccc2)c2ccc(OC)cc21`, the activity change, negative = inhibition was -26.5% (inactive).
On to `COC(=O)Cn1nc(-c2ccccc2)c2ccc(F)cc21`, for which the activity change, negative = inhibition was 5.28% (inactive).
The same measure, in the same setting: for `COC(=O)Cn1nc(-c2ccccc2OC)c2ccccc21` the value was -23.3% (inactive); for `COC(=O)Cn1nc(-c2ccccc2)c2ccccc21`, -5.47% (inactive); for `COC(=O)Cn1nc(-c2ccccc2)c2cc(F)ccc21`, -6.49% (inactive).
On to `CN(C)C(=O)Cn1nc(-c2ccccc2)c2ccccc21`, for which the activity change, negative = inhibition is -25% (inactive).
Take `COC(=O)Cn1nc(-c2ccc(C(F)(F)F)cc2)c2ccccc21`: the activity change, negative = inhibition was 4.42% (inactive).
For `COC(=O)Cn1nc(-c2ccccc2)c2ccc(C)cc21`, the activity change, negative = inhibition was 0.047% (inactive).
In the case of `CCOC(=O)Cn1nc(-c2ccccc2)c2ccccc21`, the activity change, negative = inhibition is -5.31% (inactive).

The test system of the next assay is C. albicans CaCi-2 (fluconazole-resistant clinical isolate) growth, Alamar Blue fluorescence, 48 h. The description is as above.
Conditions: not given
An outline of the steps:
as §1
In the case of `COC(=O)Cn1nc(-c2ccccc2)c2ccc(C(F)(F)F)cc21`, the half-maximal activity concentration (AC50) is 16.4 µM.
Turning to `COC(=O)Cn1c2ccccc2c2nc3n(c(=O)c21)CCS3`, the AC50 was > 26 µM (inactive).
Take `COC(=O)Cn1nc(-c2ccccc2)c2cc(OC)ccc21`: the AC50 was 20.3 µM.
